B1: tRNA (parent)
chain: GUUCCGUUGGCGUAAUGGUAACGCGUCUCCCUCCUAAGGAGAAGACUGCGGGUUCGAGUCCCGUACGGAACG

Variants of: B1
Experiment: yeast fitness, log relative to wild type (ln ratio); higher = fitter; tRNA-Arg(CCU), competitive growth, 37 C, 1 M NaCl
In short: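 Variants were counted by 125 bp paired-end Illumina sequencing after pools of a combinatorial tRNA-Arg(CCU) library, held on a HIS3 centromeric plasmid in BY4742 lacking the chromosomal gene, grew ~6.5 generations (~26.5 h) in SC-HIS 1M NaCl at 37 °C. Each genotype's fitness is the natural log of its generations relative to the wild type's. Generations were OD-scaled log2 output/input frequencies, inverse-variance weighted over replicates.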

Variant | yeast fitness (ln)
U2C C27U C46U C66A A69G A70G | -0.227
U2C C27U C46U C66A A69G A70U | -0.114
U2C C27U A70U | -0.0757
U2C C27U A70G | -0.0415
U2C C27U A43C C46U | -0.0298
U2C C27U C66A C71U | -0.146
U2C C27U A43C C46U C66U A69G A70U C71U | -0.46
U2C C27U A43C C46U C66A A69G C71U | -0.41
U2C A43C C66A A69G A70U C71U | -0.368
U2C C27U C66A A69G A70U | -0.119
U2C C27U A43C A70G C71U | -0.0236
U2C A70G C71U | -0.013
U2C C27U C46U C66A A70G C71U | -0.181
U2C C27U C66U A70G | -0.0659
U2C C27U C66U A70U | -0.113
U2C C27U A43C C46U C66U A69G A70G C71U | -0.216
U2C A69G C71U | -0.158
U2C C27U A43C A69G A70U | -0.136
U2C C27U A43C A69G A70G | -0.0551
U2C A70U C71U | -0.0765
U2C C27U A43C C46U C66U A70G C71U | -0.406
U2C C27U C46U A70G C71U | -0.0224
U2C C27U A43C C66U C71U | -0.311
U2C C27U C46U | -0.0168

Variant | yeast fitness (ln)
U2C A43C C66U C71U | -0.24
U2C C27U C46U A69G A70U | -0.198
U2C C27U C46U A69G A70G | -0.0283
U2C C27U A43C A70U C71U | -0.172
U2C C27U A43C C46U A69G A70G C71U | -0.0222
U2C C27U A43C C46U A70G C71U | -0.00986
U2C C27U A43C C46U C66A | -0.0384
U2C C27U A43C C46U C66U | -0.0652
U2C C27U C46U C66U C71U | -0.132
U2C C27U A43C C46U C66A A69G A70U C71U | -0.472
U2C A43C C66U A69G A70U C71U | -0.605
U2C C27U A43C C66U | -0.15
U2C C27U A43C C66A | -0.155
U2C C27U C46U A69G A70G C71U | -0.0348
U2C C27U C46U C66A A70U C71U | -0.134
U2C C27U C66U A70U C71U | -0.324
U2C A43C C66U A70U C71U | -0.424
U2C C27U A43C A69G | -0.0976
U2C A43C C46U C66U C71U | -0.19
U2C C27U A43C C66A A69G A70U C71U | -0.443
U2C C27U C66U A69G A70G | -0.185
U2C C27U C66U A69G A70U | -0.188
U2C A43C C46U C66U A69G A70G | -0.0788
U2C A43C C46U C66U A69G A70U | -0.191

Variant | yeast fitness (ln)
U2C A43C C46U C66U A69G A70U C71U | -0.39
U2C A43C C66A A69G A70G C71U | -0.168
U2C C27U A43C C66U A70G | -0.232
U2C C27U A43C C66U A70U | -0.135
U2C C27U A43C C46U A70G | -0.0098
U2C C27U A43C C46U A70U | -0.14
U2C C27U C46U A70U C71U | -0.09
U2C C27U A43C A69G C71U | -0.144
U2C A69G | -0.0379
U2C C27U A43C C46U C66A A70U C71U | -0.269
U2C C27U A43C C46U A70U C71U | -0.0649
U2C C27U A43C C46U C66A A69G A70G C71U | -0.15
U2C A69G A70G | -0.0175
U2C A69G A70U | -0.117
U2C C27U C66A A70G C71U | -0.157
U2C C27U A70U C71U | -0.104
U2C A43C C66U A70U | -0.0776
U2C A43C C66U A70G | -0.0636
U2C C27U A43C C66A A70U C71U | -0.319
U2C C27U C46U C66A A70G | -0.137
U2C C27U C46U C66A A70U | -0.0366
U2C C27U A43C A69G A70U C71U | -0.266
U2C C27U A70G C71U | -0.0321
U2C C27U A43C C46U C71U | -0.0612

Variant | yeast fitness (ln)
U2C C27U A43C A70U | -0.152
U2C C27U A43C A70G | -0.0248
U2C C27U A43C C46U C66A A69G A70U | -0.263
U2C C27U A43C C46U C66A A69G A70G | -0.0542
U2C C27U C46U C66U A70G C71U | -0.075
U2C C27U C46U C66U A69G A70U C71U | -0.411
U2C C27U C46U C66A A69G A70G C71U | -0.106
U2C C27U A69G A70G C71U | -0.0353
U2C C27U A43C C66A A70G C71U | -0.111
U2C C27U C46U C66A | -0.143
U2C C27U C46U C66U | -0.0297
U2C A43C C66U A70G C71U | -0.346
U2C C27U C46U C66A C71U | -0.0945
U2C C27U C66A A69G A70G C71U | -0.142
U2C C27U A43C C66U A69G A70G C71U | -0.288
U2C C27U C66U A69G A70G C71U | -0.529
U2C A43C C66A A70G | -0.0552
U2C A43C C66A A70U | -0.0829
U2C C27U A43C C66A A69G A70G C71U | -0.328
U2C C27U A43C C46U C66A A70G C71U | -0.105
U2C A43C C46U C66U A69G C71U | -0.25
U2C C27U C46U A69G | -0.319
U2C C27U C46U C66U A69G C71U | -0.243
U2C C27U C46U C66A A69G A70U C71U | -0.387

Variant | yeast fitness (ln)
U2C C27U C66U A70G C71U | -0.172
U2C C27U C46U C66U A69G A70G C71U | -0.281
U2C C27U C66U | -0.0757
U2C C27U A43C C46U C66U A70G | -0.0949
U2C C27U A43C C46U C66U A70U | -0.115
U2C C27U C46U C71U | -0.268
U2C C27U C66A A70U C71U | -0.222
U2C C27U C46U A69G C71U | -0.104
U2C C27U A43C C66A A70G | -0.0848
U2C C27U A43C C66A A70U | -0.145
U2C C27U A43C C46U C66A A70G | -0.0421
U2C C27U A43C C46U C66A A70U | -0.0988
U2C C27U A43C A69G A70G C71U | -0.0704
U2C C27U A43C C46U A69G A70U | -0.169
U2C C27U A43C C46U A69G A70G | -0.0239
U2C C27U A43C C66U A69G C71U | -0.388
U2C C27U A43C C66U A70G C71U | -0.207
U2C C27U A43C C46U C66U A69G A70U | -0.259
U2C C27U A43C C46U C66U A69G A70G | -0.303
U2C A43C C46U C66U A69G A70G C71U | -0.315
U2C C27U C46U A69G A70U C71U | -0.216
U2C A43C C66A A70U C71U | -0.275
U2C C27U A69G A70G | -0.0516
U2C C27U A69G A70U | -0.175

Variant | yeast fitness (ln)
U2C C27U C46U A70U | -0.0474
U2C C27U C46U A70G | -0.0268
U2C A43C C66U A69G A70G C71U | -0.23
U2C C27U A43C C71U | -0.0796
U2C A43C C66U A69G A70U | -0.263
U2C A43C C66U A69G A70G | -0.169
U2C C27U C46U C66U A70U | -0.0783
U2C C27U C46U C66U A70G | -0.04
U2C A43C C66A A70G C71U | -0.11
U2C C27U A43C C46U C66U A70U C71U | -0.324
U2C A70U | -0.0103
U2C A70G | 0.00112
U2C C27U C66U A69G A70U C71U | -0.453
U2C C27U C46U C66U A70U C71U | -0.199
U2C A43C C66U | -0.0874
U2C A43C C66A | -0.0546
U2C A43C C46U C66U | -0.0687
U2C C27U C46U C66U A69G A70U | -0.137
U2C C27U C46U C66U A69G A70G | -0.0845
U2C C27U | -0.0171
U2C A43C C66A A69G A70G | -0.186
U2C C27U A43C C46U A69G | -0.0409
U2C C27U A43C C46U C66A C71U | -0.132
U2C C27U A69G A70U C71U | -0.278

Variant | yeast fitness (ln)
U2C C27U C66U A69G C71U | -0.303
U2C C27U A43C C46U C66U A69G C71U | -0.281
U2C C27U A69G | -0.23
U2C A43C C46U C66U A70U C71U | -0.198
U2C C27U A43C C66U A70U C71U | -0.343
U2C A43C C46U C66U A70G C71U | -0.152
U2C C27U A43C C46U C66U C71U | -0.174
U2C A43C C71U | -0.168
U2C C27U A43C C46U A69G A70U C71U | -0.307
U2C A43C C66A C71U | -0.169
U2C C27U A43C C46U A69G C71U | -0.118
U2C C27U A43C | -0.0586
U2C A43C C46U C71U | -0.193
U2C A69G A70U C71U | -0.199
U2C C27U C66A A70U | -0.0861
U2C C27U C66A A70G | -0.105
U2C C27U A69G C71U | -0.102
U2C C27U A43C C66U A69G A70U C71U | -0.476
U2C A43C C46U C66U A70G | -0.0311
U2C A43C C46U C66U A70U | -0.0497
U2C C27U A43C C66U A69G A70G | -0.332
U2C C27U A43C C66U A69G A70U | -0.439
U2C A69G A70G C71U | -0.0131

Source: the RNAGym collection of RNA variant scans (doi:10.1038/s41586-018-0170-7)
